High-throughput results from PubChem BioAssay.
The list is not random: actives were taken first. Their share in the collection is about 6.4%.
Tb MetRS inh – T. brucei MetRS inhibitors, primary screen, biochemical, luminescence. purified T. brucei MetRS, ATP depletion, Kinase-Glo luminescence. inhibition, % at 11.9 µM. actives 0.4% (n = 360,000);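 active = inhibition above a per-plate cutoff of the control wells' mean inhibition plus 3 SD, cut at about 5.5% in these data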;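 also: 0% = DMSO wells median and 100% = median of wells with control inhibitor compound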
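Test system – parasite MetRS enzyme · Reagent – substrates ATP, L-methionine and bulk Escherichia coli tRNA · Doses – 11.9 µM compound single dose, 0.9% DMSO · Times – 15 min enzyme-compound preincubation, 2 h reaction, 10 min detection, 25 °C · Signal – Kinase-Glo luminescence, ATP depletion format · Controls – DMSO-only wells as low control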
WT yeast gro inh – growth inhibition of WT strain, primary screen, mitochondrial fusion inhibitor project, WT and mutant strains, chemical genetic | mitochondrial fusion phenotypic screen | inhibition, % at 10 µM | actives 2.1% (n = 190,000); in the data active = inhibition above about 58%; tested in S. cerevisiae
NR3A LBD binder – binders of NR3A ligand-binding domain, primary screen, biophysical, differential scanning fluorimetry, uHTS; Glutamate receptor ionotropic, NMDA 3A (GRIN3A) ligand-binding domain; NR3A LBD differential scanning fluorimetry, Tm shift; 0% = protein alone, 100% = glycine-bound protein; Tm shift relative to glycine control, % at 25 µM; actives 2.5% (n = 340,000);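 active = melting temperature shift of at least 10% of the positive control shift, at one fixed dose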
CHOP inhibitor – inhibitors of CHOP promoter induction, primary screen, cell-based, unfolded protein response, luciferase reporter. CHO-K1 CHOP-promoter luciferase, tunicamycin-induced, 15-18 h. inhibition, % at 10 µM. actives 3.8% (n = 220,000);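 active = compounds that reduced the stress-induced luciferase reporter signal by more than about 70% of percent inhibition, limit read from the data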;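 also: 0% = tunicamycin plus vehicle and 100% = wells without tunicamycin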
MPTP block – mitochondrial permeability transition pore inhibitors, primary screen, biochemical, isolated mouse mitochondria, absorbance. inhibition, % at 10 µM. Ca2+ swelling absorbance, 30 min. actives 1.4% (n = 360,000). AID 602449, 2012;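 active = inhibition of 50% or more, scaled per plate between neutral and stimulator controls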;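 also: 0% = DMSO wells given calcium and 100% = 1 mM EGTA wells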
EBV gp42 inh – Epstein-Barr virus gp42 inhibitors, primary screen, biochemical, uHTS, fluorescence polarization | Glycoprotein 42 (Epstein-Barr virus (strain AG876)), Q1HVG2 | Fluorescence polarization binding assay, mP read-out | actives 0.42% (n = 220,000) | AID 1085, 2008 | inhibition, % (tested at 21.74 µM); in the data active = inhibition above about 50%
Target sequence (Q1HVG2 whole entry, looked up): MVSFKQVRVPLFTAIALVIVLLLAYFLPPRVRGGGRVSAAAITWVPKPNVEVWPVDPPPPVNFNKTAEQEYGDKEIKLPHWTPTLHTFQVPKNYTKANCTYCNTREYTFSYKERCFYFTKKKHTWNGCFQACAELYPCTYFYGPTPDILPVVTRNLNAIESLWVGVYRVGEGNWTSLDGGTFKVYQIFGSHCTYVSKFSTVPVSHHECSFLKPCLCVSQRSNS
* = called active by the depositor; nt = no result given.

SMILES	Tb MetRS inh	WT yeast gro inh	NR3A LBD binder	CHOP inhibitor	MPTP block	EBV gp42 inh
O=C(N/N=C\c1ccc(F)cc1)c1cc(OCC(F)(F)F)ccc1OCC(F)(F)F	-1	4	-8	42	13	-18
CCc1ccc(S(=O)(=O)/N=C2\C=C(NS(=O)(=O)c3ccccc3)C(=O)c3ccccc32)cc1	0	nt	2	nt	13	nt
Cc1cccc(C)c1NC(=O)CNC(=O)CNC(=O)Cc1cccc2ccccc12	0	nt	1	nt	-1	nt
COc1cc(/C=C(\C#N)c2ccccn2)ccc1OCC(=O)Nc1c(Cl)cccc1Cl	-1	-13	0	4	2	-9
COc1cnc(-c2ccccn2)nc1Oc1cccc(Cl)c1	0	14	0	-6	-1	-4
COc1cc(OC)cc(C(=O)Oc2ccc(/C=N/Nc3nc4ccccc4s3)cc2OC)c1	0	25	18*	1	1	11
CC1(C(=O)NS(=O)(=O)c2cccc(C#N)c2)CCN1C(=O)CC1CCCCC1 (stereo not given)	0	nt	nt	nt	0	nt
CCC(C(=O)N1CCCC1)n1nc(C)c2c(C)n(-c3ccccc3)nc2c1=O (stereo not given)	0	nt	0	nt	-1	nt
Cc1ccc(C)c(S(=O)(=O)N2CCC3(CC2)OCCN3S(=O)(=O)c2cccs2)c1	0	nt	0	nt	0	nt
COc1ccc(S(=O)(=O)N2CCC(O)(c3ccc(Cl)cc3)CC2)cc1	0	49	-5	38	4	-5
Cc1ccc(C(=O)CSc2nsc(C)c2C#N)cc1	0	13	15*	33	1	-18
CC(=O)Nc1ccc(NC(=O)CSc2nnc(-c3ccco3)o2)cc1	0	-3	-2	-1	0	2
O=C(CSc1nnc(NC(=O)c2ccccc2Cl)s1)Nc1ccc2c(c1)oc1ccccc12	nt	4	nt	71*	nt	-14
CCOC(=O)C[C@H]1c2cc(C(F)(F)F)ccc2S(=O)(=O)N1Cc1ccccc1	0	nt	1	nt	1	nt
O=C(/C=C/c1ccccc1)NC(=S)Nc1ccccc1C(=O)NC1CCCCC1	0	-3	25*	45	5	-7
OC1CCCN(c2c3c(nc4cc(-c5cccc(Cl)c5)nn24)CCC3)C1 (stereo not given)	0	67*	-11	15	0	-8
Cc1ccc(-n2c(SCC(=O)c3c(N)n(C)c(=O)n(C)c3=O)nc3sc4c(c3c2=O)CCCC4)c(C)c1	1	18	3	73*	0	-13
CCOC(=O)C1CCN(C(=O)Cc2ccc(OC)c(OC)c2)CC1	0	72*	0	-20	-6	-20
COc1ccc(/C=c2\s/c(=C/C(=O)c3ccc(C)cc3)[nH]c2=O)cc1OC	0	-6	4	100*	2	-81
CC(=O)NC(=S)Nc1ccc(NC(=O)COc2ccc(C(C)C)cc2)cc1	0	8	-1	55	9	-13
COCCn1c(=NC(=O)C2COc3ccccc3O2)sc2cc(S(N)(=O)=O)ccc21 (stereo not given)	0	7	17*	-2	2	-9
C[C@@H]1C=CC(=O)O[C@@H]1c1ccc(Cl)cc1	nt	nt	-1	nt	nt	nt
COc1ccc(-c2nc3scc(-c4ccc(OC)c(OC)c4)c3c(=O)o2)cc1	0	-28	3	92*	1	-24
CCOC(=O)c1ccc(NC(=O)c2ccc[n+]([O-])c2)cc1	-1	nt	-1	nt	0	nt
CC1=NN(c2ccccc2)C(=O)/C1=C\c1ccc(Br)s1	0	11	-3	-8	14	4
SMILES	Tb MetRS inh	WT yeast gro inh	NR3A LBD binder	CHOP inhibitor	MPTP block	EBV gp42 inh
COc1cc2c(cc1NC(=O)Nc1cccc(C)c1)oc1ccccc12	0	14	39*	90*	18	-5
CCOC(=O)Cc1csc(SCC(=O)Nc2sc3c(c2C(N)=O)CCC3)n1	-1	11	1	32	0	48
COc1ccc(Cl)cc1NC(=O)C(C)N1CCN(C/C=C/c2ccccc2)CC1 (stereo not given)	-1	22	-6	74*	39	-1
CC(=Cc1ccccc1)C=C1SC(=S)N(CCCC(=O)Nc2ccc(C(=O)O)c(O)c2)C1=O	2	nt	nt	nt	2	nt
CC(=O)Nc1cccc(/C(C)=N/NC(=O)c2ccc(Cl)cc2Cl)c1	3	-20	0	16	0	-4
Cc1cc(C)cc(NC(=S)NC2CC3CCC(C2)N3Cc2ccco2)c1 (stereo not given)	0	79*	-1	12	0	-12
O=C(/C(=C/O)N=Nc1cccc(C(F)(F)F)c1)c1ccccc1	-1	95*	-5	61	2	-10
COc1ccc(-c2nn(-c3ccccc3)cc2/C=C/C(=O)N(C)CC(=O)Nc2cccc(F)c2)cc1OC	0	nt	11*	nt	-1	nt
O=C(Nc1cccc(S(=O)(=O)N2CCCCC2)c1)c1c2c(nc3ccccc13)CCN(Cc1ccccc1)C2	-2	8	0	7	-2	-1
O=c1cc(N2CCN(c3ccc(F)cc3)CC2)[nH]c(=O)n1C1CCCCC1	0	20	-1	72*	-3	-12
COc1ccccc1-c1cc(N)n(S(=O)(=O)c2cccc3nsnc23)n1	-1	nt	-8	9	0	9
Cc1ccc(-c2oc3ccccc3c(=O)c2O)cc1	0	-5	2	72*	8	-16
CC(=O)C[C@H]1SC[C@@H](C(C)C)N1S(=O)(=O)c1ccc(C)cc1	-1	nt	nt	nt	0	nt
Cc1cc(C(=O)N/N=C/c2cc(N=Nc3ccccc3)ccc2O)n[nH]1	0	6	8	89*	0	18
Cc1noc(C)c1CSc1nc2sc3c(c2c(=O)n1C)CCCC3	0	15	2	76*	-1	-15
O=[N+]([O-])c1ccc2c(c1)C=C1CCCCC1(N1CCCCC1)O2 (stereo not given)	0	17	1	17	9	-3
Cc1nnc(NC(=O)COc2ccc3c(C)cc(=O)oc3c2)s1	-1	-16	-1	64	0	51*
COc1cc(C(=O)Sc2ccc(C)cc2)cc(OC)c1OC	-1	9	0	82*	0	7
O=C(Nc1nc2ccccc2s1)C1c2ccccc2Oc2ccccc21	-1	78	11*	85*	5	-16
CN(C)c1ccc([C@@H]2[C@@H]([N+](=O)[O-])[C@H]3C=Cc4ccccc4N3[C@H]2C(=O)c2ccc(Cl)cc2)cc1	0	3	1	31	2	-42
N#CCSc1nnc(CNc2cccc(Cl)c2)o1	0	-17	14*	10	1	1
Cc1cccc(/C=N/n2c(C)nnc2C)c1	-1	5	0	-8	-1	-15
